From ChEMBL document CHEMBL3286182, “4-aminoquinolone piperidine amides: noncovalent inhibitors of DprE1 with long residence time and potent antimycobacterial activity” (J Med Chem, 2014)
≈ marks a conversion by molar mass, not a printed value. Calls of active or inactive are those of the source. The calls are words filed in the database; no cut-off is given here.

Tests used:
[1] = tested on: Mycobacterium tuberculosis; assay: Antimycobacterial activity against Mycobacterium tuberculosis H37Rv after 5 days by standard microdilution method; type: functional; conditions: 120 h
[2] = Cytotoxicity against human A549 cells after 72 hrs by resazurin based fluorescence assay; type: cell-based; conditions: read-out: MIC
Summary of the method: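 Cytotoxicity read as MMIC, the MIC on the A549 cell line.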

[3] = Solubility of the compound in 0.1 M phosphate buffer at pH 7.4 after 24 hrs by UV and MS analysis; type: physicochemical
[4] = Octanol-water partition coefficient, log D of the compound by shake-flask method; type: physicochemical
[5] = Fraction unbound in human plasma at 20 uM after 18 hrs by equilibrium dialysis method; type: ADME, cell-free
[6] = Intrinsic clearance in human liver microsomes at 1 uM up to 30 mins by LC-MS/MS analysis; type: ADME; conditions: read-out: CLH
[7] = Intrinsic clearance in rat cryopreserved hepatocytes assessed per 10^6 cells at 1 uM up to 120 mins by LC-MS/MS analysis; type: ADME, cell-based, Hepatocyte; conditions: read-out: CLH
[8] = Permeability of the compound from apical to basolateral side in human Caco2 cells; type: ADME, cell-based; conditions: Caco-2, read-out: permeability
[9] = Permeability of the compound from basolateral to apical side in human Caco2 cells; type: ADME, cell-based; conditions: Caco-2, read-out: permeability
[10] = molecular target: Voltage-gated inwardly rectifying potassium channel KCNH2 (Homo sapiens, UniProt Q12809); assay: Inhibition of human ERG by medium-throughput electrophysiology
Chain of Voltage-gated inwardly rectifying potassium channel KCNH2 (Q12809 whole entry): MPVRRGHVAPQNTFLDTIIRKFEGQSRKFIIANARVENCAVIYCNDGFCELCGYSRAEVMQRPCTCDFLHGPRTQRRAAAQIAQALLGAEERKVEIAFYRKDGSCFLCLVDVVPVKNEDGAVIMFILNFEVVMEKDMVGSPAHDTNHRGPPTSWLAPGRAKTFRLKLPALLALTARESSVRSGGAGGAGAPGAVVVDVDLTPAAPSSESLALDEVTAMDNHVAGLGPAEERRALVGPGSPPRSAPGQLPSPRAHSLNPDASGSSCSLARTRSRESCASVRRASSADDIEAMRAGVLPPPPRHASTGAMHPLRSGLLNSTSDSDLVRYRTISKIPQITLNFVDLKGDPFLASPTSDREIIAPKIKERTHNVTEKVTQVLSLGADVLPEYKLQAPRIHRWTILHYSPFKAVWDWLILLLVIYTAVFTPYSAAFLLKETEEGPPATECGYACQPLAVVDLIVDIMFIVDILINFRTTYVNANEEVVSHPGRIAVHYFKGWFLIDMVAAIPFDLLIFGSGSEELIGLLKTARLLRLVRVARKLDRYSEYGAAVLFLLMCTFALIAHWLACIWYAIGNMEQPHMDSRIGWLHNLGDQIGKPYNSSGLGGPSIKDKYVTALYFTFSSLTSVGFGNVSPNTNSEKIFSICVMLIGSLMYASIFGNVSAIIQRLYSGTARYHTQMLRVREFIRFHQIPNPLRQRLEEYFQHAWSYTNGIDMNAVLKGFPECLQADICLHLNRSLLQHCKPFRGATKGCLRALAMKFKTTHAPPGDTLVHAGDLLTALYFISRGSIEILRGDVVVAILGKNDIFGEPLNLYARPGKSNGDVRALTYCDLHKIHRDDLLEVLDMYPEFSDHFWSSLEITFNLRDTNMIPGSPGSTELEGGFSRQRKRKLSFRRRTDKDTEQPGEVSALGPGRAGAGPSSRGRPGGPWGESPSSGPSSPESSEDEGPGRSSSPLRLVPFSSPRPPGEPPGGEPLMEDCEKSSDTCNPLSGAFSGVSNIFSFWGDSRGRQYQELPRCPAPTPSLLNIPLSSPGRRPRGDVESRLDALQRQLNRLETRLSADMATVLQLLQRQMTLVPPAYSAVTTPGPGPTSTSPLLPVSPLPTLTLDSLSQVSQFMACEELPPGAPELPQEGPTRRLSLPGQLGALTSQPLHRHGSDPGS

Cytochrome P450 3A4 = Cytochrome P450 3A4 (Homo sapiens, UniProt P08684); assay: Inhibition of CYP3A4 (unknown origin); type: ADME
Chain of Cytochrome P450 3A4 (P08684 whole entry, canonical isoform): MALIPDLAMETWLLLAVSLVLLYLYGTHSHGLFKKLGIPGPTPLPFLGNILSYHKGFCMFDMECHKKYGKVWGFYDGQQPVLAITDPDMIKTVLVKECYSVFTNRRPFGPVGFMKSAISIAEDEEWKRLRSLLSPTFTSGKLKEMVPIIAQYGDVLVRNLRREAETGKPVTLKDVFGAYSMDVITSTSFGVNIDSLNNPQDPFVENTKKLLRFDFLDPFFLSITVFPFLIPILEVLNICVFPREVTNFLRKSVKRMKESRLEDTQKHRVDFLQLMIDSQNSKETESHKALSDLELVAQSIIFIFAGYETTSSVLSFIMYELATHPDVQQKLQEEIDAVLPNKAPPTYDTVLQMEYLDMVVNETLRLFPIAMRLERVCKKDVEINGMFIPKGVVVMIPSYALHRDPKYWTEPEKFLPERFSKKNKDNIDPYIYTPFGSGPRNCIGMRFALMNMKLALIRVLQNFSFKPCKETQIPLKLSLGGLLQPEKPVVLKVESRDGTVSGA
Summary of the method: (§1)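 CYP inhibition IC50 measured on isoforms CYP3A4, CYP2D6, CYP2C9, CYP2C19 and CYP1A2.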

Cytochrome P450 2D6 = Cytochrome P450 2D6 (Homo sapiens, UniProt P10635); assay: Inhibition of CYP2D6 (unknown origin); type: ADME; summary of the method: as §1
Chain of Cytochrome P450 2D6 (P10635 whole entry): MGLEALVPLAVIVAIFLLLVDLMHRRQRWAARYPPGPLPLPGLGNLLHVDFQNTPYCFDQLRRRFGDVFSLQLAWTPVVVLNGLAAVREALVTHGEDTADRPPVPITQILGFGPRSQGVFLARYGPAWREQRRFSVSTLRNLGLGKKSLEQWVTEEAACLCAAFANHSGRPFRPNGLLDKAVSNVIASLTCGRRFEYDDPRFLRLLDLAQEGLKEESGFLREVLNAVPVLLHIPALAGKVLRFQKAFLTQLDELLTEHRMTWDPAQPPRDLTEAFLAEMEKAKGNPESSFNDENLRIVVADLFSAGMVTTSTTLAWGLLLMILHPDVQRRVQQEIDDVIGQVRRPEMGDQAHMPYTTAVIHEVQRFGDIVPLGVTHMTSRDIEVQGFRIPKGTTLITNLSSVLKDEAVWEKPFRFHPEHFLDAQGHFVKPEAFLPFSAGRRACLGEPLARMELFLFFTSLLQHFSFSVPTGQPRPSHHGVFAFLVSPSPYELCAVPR

Cytochrome P450 2C9 = Cytochrome P450 2C9 (Homo sapiens, UniProt P11712); assay: Inhibition of CYP2C9 (unknown origin); type: ADME; summary of the method: as §1
Chain of Cytochrome P450 2C9 (P11712 whole entry): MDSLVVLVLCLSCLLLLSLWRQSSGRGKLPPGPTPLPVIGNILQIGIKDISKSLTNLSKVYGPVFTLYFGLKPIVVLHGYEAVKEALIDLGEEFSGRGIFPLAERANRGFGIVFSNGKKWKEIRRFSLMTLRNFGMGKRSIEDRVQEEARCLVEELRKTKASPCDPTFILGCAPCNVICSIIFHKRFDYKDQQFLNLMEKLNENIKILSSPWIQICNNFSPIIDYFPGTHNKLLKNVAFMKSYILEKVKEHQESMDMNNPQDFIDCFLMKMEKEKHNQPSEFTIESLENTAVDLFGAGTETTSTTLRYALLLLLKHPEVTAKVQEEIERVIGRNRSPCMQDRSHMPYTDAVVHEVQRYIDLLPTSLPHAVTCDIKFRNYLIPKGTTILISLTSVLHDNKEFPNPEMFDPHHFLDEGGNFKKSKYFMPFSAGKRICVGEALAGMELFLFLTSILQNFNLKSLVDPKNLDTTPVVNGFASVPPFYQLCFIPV

Cytochrome P450 2C19 = Cytochrome P450 2C19 (Homo sapiens, UniProt P33261); assay: Inhibition of CYP2C19 (unknown origin); type: ADME; summary of the method: as §1
Chain of Cytochrome P450 2C19 (P33261 whole entry): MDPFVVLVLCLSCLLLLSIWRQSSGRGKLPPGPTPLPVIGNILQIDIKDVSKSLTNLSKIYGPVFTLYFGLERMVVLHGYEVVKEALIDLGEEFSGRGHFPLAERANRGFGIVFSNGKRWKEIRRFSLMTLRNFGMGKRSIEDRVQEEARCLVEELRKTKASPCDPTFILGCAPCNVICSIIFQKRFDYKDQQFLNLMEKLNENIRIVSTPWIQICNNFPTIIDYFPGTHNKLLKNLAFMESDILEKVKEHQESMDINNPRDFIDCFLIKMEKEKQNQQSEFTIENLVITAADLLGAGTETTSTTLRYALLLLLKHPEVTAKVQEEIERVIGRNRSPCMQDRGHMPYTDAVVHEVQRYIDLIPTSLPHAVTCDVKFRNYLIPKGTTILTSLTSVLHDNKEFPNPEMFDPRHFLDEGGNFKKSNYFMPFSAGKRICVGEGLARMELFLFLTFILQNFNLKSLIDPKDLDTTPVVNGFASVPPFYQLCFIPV

Cytochrome P450 1A2 = molecular target: T1, Cytochrome P450 1A2 (Homo sapiens, UniProt P05177); assay: Inhibition of CYP1A2 (unknown origin); type: ADME; summary of the method: as §1
T1 sequence (P05177 whole entry): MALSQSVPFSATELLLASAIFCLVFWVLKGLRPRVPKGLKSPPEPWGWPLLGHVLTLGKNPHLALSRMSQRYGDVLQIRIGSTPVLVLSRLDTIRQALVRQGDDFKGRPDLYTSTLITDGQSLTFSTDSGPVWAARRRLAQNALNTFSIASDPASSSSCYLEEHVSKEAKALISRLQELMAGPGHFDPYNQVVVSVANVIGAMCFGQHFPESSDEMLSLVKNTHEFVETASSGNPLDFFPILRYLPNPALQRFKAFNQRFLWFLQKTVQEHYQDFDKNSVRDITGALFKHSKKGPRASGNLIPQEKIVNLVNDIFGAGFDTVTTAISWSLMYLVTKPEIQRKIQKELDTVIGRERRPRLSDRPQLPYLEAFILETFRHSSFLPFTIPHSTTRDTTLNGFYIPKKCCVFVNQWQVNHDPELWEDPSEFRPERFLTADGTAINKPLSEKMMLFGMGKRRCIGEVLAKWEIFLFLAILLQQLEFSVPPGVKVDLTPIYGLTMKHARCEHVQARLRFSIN

[11] = Inhibition of Mycobacterium smegmatis recombinant DprE1 using farnesylphosphoryl-beta-D-ribofuranose as substrate assessed as conversion of amplex red to resorufin after 30 mins; set-up: species or system Mycolicibacterium smegmatis
Summary of the method: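 Msm DprE1 (thioredoxin-6His fusion of Msm Rv3790) at 75 nM, preincubated 30 min with 10 μM FAD. Buffer: 50 mM glycylglycine pH 8.5, 200 mM potassium glutamate, 0.002% Brij-35, 2% DMSO, 25 °C. Started with 300 μM farnesylphosphoryl-β-D-ribofuranose, 0.01 mg/mL HRP and 50 μM Amplex Red.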

[12] = Solubility of the compound in fed-state simulated intestinal fluid at pH 6.5; type: ADME
[13] = tested on: Mycobacterium tuberculosis; assay: Antimycobacterial activity against Mycobacterium tuberculosis H37Rv under hypoxic condition after 6 days by resazurin assay; type: functional
Adenosine receptor A1 = molecular target: T2, Adenosine receptor A1 (Homo sapiens, UniProt P30542); assay: Inhibition of adenosine A1 receptor (unknown origin)
T2 sequence (P30542 whole entry): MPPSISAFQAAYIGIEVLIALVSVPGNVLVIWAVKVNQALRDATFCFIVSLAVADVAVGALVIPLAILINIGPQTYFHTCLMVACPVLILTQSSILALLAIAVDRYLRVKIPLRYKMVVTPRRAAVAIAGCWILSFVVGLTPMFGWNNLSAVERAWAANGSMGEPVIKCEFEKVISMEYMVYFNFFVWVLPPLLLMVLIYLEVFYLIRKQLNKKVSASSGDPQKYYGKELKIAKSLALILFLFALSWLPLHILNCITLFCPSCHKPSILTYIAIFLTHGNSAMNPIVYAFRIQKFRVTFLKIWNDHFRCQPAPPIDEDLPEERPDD
Summary of the method: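 Secondary pharmacology panel of binding, enzyme and functional assays covering 24 molecular targets. Activity recorded as a defined Ki/IC50/EC50.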

Staphylococcus aureus = assay: Antimicrobial activity against Staphylococcus aureus ARC517 at 100 uM; type: functional, organism-based
Summary of the method: (§2)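 Nonmycobacterial panel of Candida albicans, Gram-negative and Gram-positive pathogens.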

Streptococcus pneumoniae = assay: Antimicrobial activity against Streptococcus pneumoniae ARC548 at 100 uM; type: functional, organism-based; summary of the method: as §2
Haemophilus influenzae [14] = assay: Antimicrobial activity against Haemophilus influenzae ARC446 at 100 uM; type: functional, organism-based; summary of the method: as §2
Haemophilus influenzae [15] = assay: Antimicrobial activity against Haemophilus influenzae ARC158 at 100 uM; type: functional, organism-based; summary of the method: as §2
Escherichia coli [16] = assay: Antimicrobial activity against Escherichia coli ARC523 at 100 uM; type: functional, organism-based; summary of the method: as §2
Escherichia coli [17] = assay: Antimicrobial activity against Escherichia coli ARC524 at 100 uM; type: functional, organism-based; summary of the method: as §2
Pseudomonas aeruginosa [18] = assay: Antimicrobial activity against Pseudomonas aeruginosa ARC545 at 100 uM; type: functional, organism-based; summary of the method: as §2
Pseudomonas aeruginosa [19] = assay: Antimicrobial activity against Pseudomonas aeruginosa ARC546 at 100 uM; type: functional, organism-based; summary of the method: as §2
Klebsiella pneumoniae = assay: Antimicrobial activity against Klebsiella pneumoniae ARC1865 at 100 uM; type: functional, organism-based; summary of the method: as §2
[20] = tested on: Mycolicibacterium smegmatis; assay: Antimicrobial activity against Mycobacterium smegmatis ATCC 607 at 100 uM; type: functional, organism-based
[21] = tested on: Mycolicibacterium smegmatis; assay: Antimicrobial activity against Mycobacterium smegmatis mc2155 at 100 uM; type: functional, organism-based; conditions: str. MC2 155
Candida albicans = assay: Antimicrobial activity against Candida albicans ARC527 at 100 uM; type: functional, organism-based; summary of the method: as §2
[22] = Initial plasma concentration in Wistar rat at 2 mg/kg, iv; type: ADME, organism-based; set-up: dose 2 mg/kg, route intravenous
Summary of the method: (§3)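 Male Wistar rats given a single dose, 2 mg/kg intravenously or 10 mg/kg orally. Plasma concentration followed over time, n = 2 per compound. Parameters taken from the plasma curves: C0 (iv), Cmax (oral), AUC0−∞, elimination half-life, plasma clearance, Vss and oral bioavailability.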

[23] = AUC (0 to infinity) in Wistar rat at 2 mg/kg, iv; type: ADME, organism-based; set-up: dose 2 mg/kg, route intravenous, time infinity; conditions: plasma; summary of the method: as §3
[24] = Elimination half life in Wistar rat at 2 mg/kg, iv; type: ADME, organism-based; set-up: dose 2 mg/kg, route intravenous; conditions: in vivo, read-out: beta t1/2 (converted); summary of the method: as §3
[25] = Clearance in Wistar rat at 2 mg/kg, iv; type: ADME, organism-based; set-up: dose 2 mg/kg, route intravenous; conditions: in vivo; summary of the method: as §3
[26] = Volume of distribution at steady state in Wistar rat at 2 mg/kg, iv; type: ADME, organism-based; set-up: dose 2 mg/kg, route intravenous; conditions: in vivo, read-out: Vdss; summary of the method: as §3
[27] = Cmax in Wistar rat at 10 mg/kg, po; type: ADME, organism-based; set-up: dose 10 mg/kg, route oral; conditions: in vivo; summary of the method: as §3
[28] = AUC (0 to infinity) in Wistar rat at 10 mg/kg, po; type: ADME, organism-based; set-up: time infinity, dose 10 mg/kg, route oral; conditions: plasma; summary of the method: as §3
[29] = Elimination half life in Wistar rat at 10 mg/kg, po; type: ADME, organism-based; set-up: dose 10 mg/kg, route oral; conditions: in vivo, read-out: beta t1/2 (converted); summary of the method: as §3
[30] = Oral bioavailability in Wistar rat at 10 mg/kg; type: ADME, organism-based; conditions: in vivo; summary of the method: as §3

Cn1ncc(C(=O)N2[C@@H]3CC[C@H]2C[C@@H](Nc2cc(=O)n(C)c4ncccc24)C3)c1Cl
MIC [1]: 0.25 µM (≈ 0.107 µg/mL)
MCC at 72 h [2]: > 50 µM
solubility at 24 h [3]: 20 µM (≈ 8.54 µg/mL)
logD [4]: 1.8
fraction unbound at 18 h, 20 µM [5]: 0.01
microsomal CLint at 1 µM [6]: 37 µL/min/mg
hepatocyte CLint at 1 µM [7]: 3 µL/min/1e6 cells
Papp A→B [8]: 1 ×10⁻⁶ cm/s
Papp B→A [9]: 36 ×10⁻⁶ cm/s
IC50 [10]: > 33 µM
INH (Cytochrome P450 3A4): > 30 µM
INH (Cytochrome P450 2D6): > 30 µM
INH (Cytochrome P450 2C9): > 30 µM
INH (Cytochrome P450 2C19): > 30 µM
INH (Cytochrome P450 1A2): > 30 µM
IC50 [11]: 0.026 µM
solubility [12]: 100 µM (≈ 42.7 µg/mL)

Cn1ncc(C(=O)N2CCC(Nc3cc(=O)n(C)c4ccccc34)CC2)c1Cl
MIC [1]: 25 µM (≈ 10 µg/mL)
Activity [13]: inactive
MCC at 72 h [2]: > 100 µM
solubility at 24 h [3]: 78 µM (≈ 31.2 µg/mL)
logD [4]: 2
fraction unbound at 18 h, 20 µM [5]: 0.03
microsomal CLint at 1 µM [6]: 14 µL/min/mg
hepatocyte CLint at 1 µM [7]: 8 µL/min/1e6 cells
Papp A→B [8]: 4 ×10⁻⁶ cm/s
Papp B→A [9]: 23 ×10⁻⁶ cm/s
IC50 [10]: > 33 µM
INH (Cytochrome P450 3A4): > 30 µM
INH (Cytochrome P450 2D6): > 30 µM
INH (Cytochrome P450 2C9): > 30 µM
INH (Cytochrome P450 2C19): > 30 µM
INH (Cytochrome P450 1A2): > 30 µM
IC50 (Adenosine receptor A1): 8 µM
IC50 [11]: 0.14 µM
Activity (Staphylococcus aureus): inactive
Activity (Streptococcus pneumoniae): inactive
Activity (Haemophilus influenzae [14]): inactive
Activity (Haemophilus influenzae [15]): inactive
Activity (Escherichia coli [16]): inactive
Activity (Escherichia coli [17]): inactive
Activity (Pseudomonas aeruginosa [18]): inactive
Activity (Pseudomonas aeruginosa [19]): inactive
Activity (Klebsiella pneumoniae): inactive
Activity [20]: inactive
Activity [21]: inactive
Activity (Candida albicans): inactive
C0 [22]: 5.4 µM
AUC(0-inf) [23]: 3.4 µM·h
half-life [24]: 1.1 h
clearance [25]: 24.8 mL/min/kg
Vd [26]: 1.2 L/kg
Cmax [27]: 7 µM
AUC(0-inf) [28]: 19 µM·h
half-life [29]: 1.3 h
bioavailability [30]: 100%
